Experimental data published in ChEMBL document CHEMBL1147762, “A new chemical tool for exploring the physiological function of the PDE2 isozyme” (Bioorg Med Chem Lett, 2006).

What was measured:
[1] = molecular target: MAP kinase-activated protein kinase 2 (Homo sapiens) (UniProt P49137); experiment: Inhibition of MAPKAPK2 at 10 uM
[2] = molecular target: Ribosomal protein S6 kinase (P70S6K) (Homo sapiens) (UniProt Q9UBS0+P23443); experiment: Inhibition of p70S6K at 10 uM; format: protein-complex assay
[3] = Activity against GABA uptake at 10 uM
Procedure, shortened: (§1)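 Single-concentration screen within a panel of 54 receptors and ion channels, measuring binding or interaction at each target.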

[4] = molecular target: Serine/threonine-protein kinase Nek6 (Homo sapiens) (UniProt Q9HC98); experiment: Inhibition of NEK6 at 10 uM
[5] = molecular target: Melanocortin receptor 4 (Homo sapiens) (UniProt P32245); experiment: Percentage binding to MCR4 at 10 uM
[6] = molecular target: Vasopressin V1 receptor (Homo sapiens) (UniProt P37288+P47901); experiment: Percentage binding to vasopressin V1 at 10 uM; format: protein assay
Vasopressin V1 receptor (Homo sapiens), sequence (P37288 whole entry, looked up): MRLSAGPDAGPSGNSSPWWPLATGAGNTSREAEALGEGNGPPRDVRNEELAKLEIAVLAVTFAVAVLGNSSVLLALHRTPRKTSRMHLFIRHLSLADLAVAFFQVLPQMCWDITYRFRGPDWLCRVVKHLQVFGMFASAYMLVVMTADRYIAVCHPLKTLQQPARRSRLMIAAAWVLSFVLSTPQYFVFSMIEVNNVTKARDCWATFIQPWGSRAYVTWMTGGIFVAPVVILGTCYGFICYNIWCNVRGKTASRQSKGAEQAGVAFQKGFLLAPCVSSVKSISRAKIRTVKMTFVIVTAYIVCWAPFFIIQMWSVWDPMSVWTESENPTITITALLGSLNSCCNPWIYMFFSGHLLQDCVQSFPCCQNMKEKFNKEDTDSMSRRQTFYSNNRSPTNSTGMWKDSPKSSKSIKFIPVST
Vasopressin V1 receptor (Homo sapiens), sequence (P47901 whole entry, looked up): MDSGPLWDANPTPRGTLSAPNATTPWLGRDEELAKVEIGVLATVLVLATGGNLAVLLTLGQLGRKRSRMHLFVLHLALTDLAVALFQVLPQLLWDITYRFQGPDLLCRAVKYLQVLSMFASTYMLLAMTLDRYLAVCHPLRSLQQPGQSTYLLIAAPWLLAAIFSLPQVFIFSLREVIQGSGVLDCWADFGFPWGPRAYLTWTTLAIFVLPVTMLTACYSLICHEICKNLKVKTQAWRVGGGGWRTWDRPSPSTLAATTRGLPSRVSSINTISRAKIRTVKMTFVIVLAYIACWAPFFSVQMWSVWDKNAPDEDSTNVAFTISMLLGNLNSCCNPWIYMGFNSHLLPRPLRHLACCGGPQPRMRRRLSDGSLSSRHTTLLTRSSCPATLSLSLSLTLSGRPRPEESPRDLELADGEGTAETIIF

[7] = molecular target: 3',5'-cyclic-AMP phosphodiesterase 4A (Homo sapiens, UniProt P27815); experiment: Inhibitory activity against PDE4A by scintillation proximity assay
Procedure, shortened: (§2)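 Phosphodiesterase inhibition run as a scintillation proximity assay, with enzyme at a concentration in the linear range. Final substrate was 1 µM, below one-third of the enzyme K_M, so that IC50 approximates Ki. Values are means of n experiments with standard deviation.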

[8] = molecular target: Type-1 angiotensin II receptor (Homo sapiens) (UniProt P30556); experiment: Percentage binding to angiotensin II type1 receptor at 10 uM
[9] = Percentage binding to neuronal NACHR at 10 uM; procedure, shortened: as §1
[10] = molecular target: Sodium-dependent noradrenaline transporter (Homo sapiens) (UniProt P23975); experiment: Activity against norepinephrine uptake at 10 uM
[11] = molecular target: Rho-associated protein kinase 2 (Homo sapiens) (UniProt O75116); experiment: Inhibition of ROCK2 at 10 uM
Rho-associated protein kinase 2 (Homo sapiens), sequence (O75116 whole entry, looked up): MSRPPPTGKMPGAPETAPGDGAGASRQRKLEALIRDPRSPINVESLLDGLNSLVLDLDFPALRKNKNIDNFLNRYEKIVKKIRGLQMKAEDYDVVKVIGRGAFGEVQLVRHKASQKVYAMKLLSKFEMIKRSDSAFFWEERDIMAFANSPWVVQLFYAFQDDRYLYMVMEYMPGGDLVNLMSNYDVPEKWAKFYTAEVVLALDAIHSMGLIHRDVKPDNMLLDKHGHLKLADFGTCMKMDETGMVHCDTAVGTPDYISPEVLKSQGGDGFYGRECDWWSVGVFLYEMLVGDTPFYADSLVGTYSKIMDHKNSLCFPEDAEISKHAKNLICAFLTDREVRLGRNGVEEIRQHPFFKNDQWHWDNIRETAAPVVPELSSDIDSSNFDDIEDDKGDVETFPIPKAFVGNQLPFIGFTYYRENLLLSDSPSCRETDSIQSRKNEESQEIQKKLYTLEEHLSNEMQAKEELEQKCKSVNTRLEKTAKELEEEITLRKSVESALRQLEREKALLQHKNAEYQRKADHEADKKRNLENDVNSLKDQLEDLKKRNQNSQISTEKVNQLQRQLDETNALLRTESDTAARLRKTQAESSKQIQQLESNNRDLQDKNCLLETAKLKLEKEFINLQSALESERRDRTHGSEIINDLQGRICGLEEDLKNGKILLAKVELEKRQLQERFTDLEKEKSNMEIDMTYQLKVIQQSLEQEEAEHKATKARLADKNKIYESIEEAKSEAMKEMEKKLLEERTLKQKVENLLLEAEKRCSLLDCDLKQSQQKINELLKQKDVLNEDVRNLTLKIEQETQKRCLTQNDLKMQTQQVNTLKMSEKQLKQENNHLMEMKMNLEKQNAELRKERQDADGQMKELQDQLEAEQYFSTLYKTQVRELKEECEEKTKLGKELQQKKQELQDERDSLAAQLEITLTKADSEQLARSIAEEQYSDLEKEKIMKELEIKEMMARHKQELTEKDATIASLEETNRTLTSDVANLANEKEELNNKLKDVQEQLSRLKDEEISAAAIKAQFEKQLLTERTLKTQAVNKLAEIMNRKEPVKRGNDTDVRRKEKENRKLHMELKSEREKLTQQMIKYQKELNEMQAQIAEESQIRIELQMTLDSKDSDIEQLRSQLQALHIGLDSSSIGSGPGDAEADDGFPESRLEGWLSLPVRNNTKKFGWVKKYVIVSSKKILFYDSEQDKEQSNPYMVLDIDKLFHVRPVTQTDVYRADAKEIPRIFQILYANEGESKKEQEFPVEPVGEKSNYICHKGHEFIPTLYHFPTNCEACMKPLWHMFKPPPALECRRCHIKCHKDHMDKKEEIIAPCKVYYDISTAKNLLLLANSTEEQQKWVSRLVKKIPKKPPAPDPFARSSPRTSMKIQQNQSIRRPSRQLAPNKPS

[12] = molecular target: Adrenergic receptor alpha-1 (Homo sapiens) (UniProt P35348+P25100+P35368); experiment: Percentage binding to adrenergic alpha-1 receptor at 10 uM; format: protein assay
[13] = molecular target: Mu-type opioid receptor (Homo sapiens) (UniProt P35372); experiment: Percentage binding to opioid mu at 10 uM
Mu-type opioid receptor (Homo sapiens), sequence (P35372 whole entry): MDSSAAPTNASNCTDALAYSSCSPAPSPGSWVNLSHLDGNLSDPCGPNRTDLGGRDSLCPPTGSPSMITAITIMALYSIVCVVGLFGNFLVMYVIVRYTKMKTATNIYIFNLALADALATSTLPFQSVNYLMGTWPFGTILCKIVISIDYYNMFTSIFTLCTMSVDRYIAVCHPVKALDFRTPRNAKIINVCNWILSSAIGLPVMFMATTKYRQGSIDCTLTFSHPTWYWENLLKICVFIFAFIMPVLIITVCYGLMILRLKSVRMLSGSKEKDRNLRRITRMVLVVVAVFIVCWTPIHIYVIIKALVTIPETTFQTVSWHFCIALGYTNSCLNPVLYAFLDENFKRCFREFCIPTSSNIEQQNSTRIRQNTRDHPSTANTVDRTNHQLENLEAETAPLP

[14] = molecular target: Dual specificity mitogen-activated protein kinase kinase 1 (Homo sapiens) (UniProt Q02750); experiment: Inhibition of MKK1 at 10 uM
[15] = molecular target: Muscarinic acetylcholine receptor M1 (Homo sapiens) (UniProt P11229); experiment: Percentage binding to muscarinic M1 at 10 uM
[16] = Apical Caco-2 cell membrane permeability; format: ADME, cell-based; conditions: human
[17] = molecular target: Mitogen-activated protein kinase 12 (Homo sapiens) (UniProt P53778); experiment: Inhibition of SAPK3 at 10 uM
[18] = Tmax in rat; format: ADME, organism-based; conditions: Sprague-Dawley, in vivo
[19] = molecular target: Protein kinase C alpha type (Homo sapiens) (UniProt P17252); experiment: Inhibition of PKCalpha at 10 uM
[20] = molecular target: D(1A) dopamine receptor (Homo sapiens) (UniProt P21728); experiment: Percentage binding to dopamine D1 at 10 uM
D(1A) dopamine receptor (Homo sapiens), sequence (P21728 whole entry): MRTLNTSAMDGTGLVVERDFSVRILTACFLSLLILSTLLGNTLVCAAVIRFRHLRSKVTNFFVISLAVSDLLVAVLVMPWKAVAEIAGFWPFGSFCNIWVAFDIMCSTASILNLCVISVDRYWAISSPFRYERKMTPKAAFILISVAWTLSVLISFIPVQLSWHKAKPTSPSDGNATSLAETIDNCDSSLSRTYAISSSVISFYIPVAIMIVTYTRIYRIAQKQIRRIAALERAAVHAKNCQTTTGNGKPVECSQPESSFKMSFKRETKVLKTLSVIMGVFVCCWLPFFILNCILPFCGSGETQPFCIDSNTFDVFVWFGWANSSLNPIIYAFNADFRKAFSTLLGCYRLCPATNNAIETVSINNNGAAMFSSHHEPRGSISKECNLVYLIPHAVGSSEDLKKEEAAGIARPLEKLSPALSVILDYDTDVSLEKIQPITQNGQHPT

[21] = molecular target: 3',5'-cyclic-AMP phosphodiesterase 4B (Homo sapiens, UniProt Q07343); experiment: Inhibitory activity against PDE4B by scintillation proximity assay; procedure, shortened: as §2
3',5'-cyclic-AMP phosphodiesterase 4B, sequence (Q07343 whole entry): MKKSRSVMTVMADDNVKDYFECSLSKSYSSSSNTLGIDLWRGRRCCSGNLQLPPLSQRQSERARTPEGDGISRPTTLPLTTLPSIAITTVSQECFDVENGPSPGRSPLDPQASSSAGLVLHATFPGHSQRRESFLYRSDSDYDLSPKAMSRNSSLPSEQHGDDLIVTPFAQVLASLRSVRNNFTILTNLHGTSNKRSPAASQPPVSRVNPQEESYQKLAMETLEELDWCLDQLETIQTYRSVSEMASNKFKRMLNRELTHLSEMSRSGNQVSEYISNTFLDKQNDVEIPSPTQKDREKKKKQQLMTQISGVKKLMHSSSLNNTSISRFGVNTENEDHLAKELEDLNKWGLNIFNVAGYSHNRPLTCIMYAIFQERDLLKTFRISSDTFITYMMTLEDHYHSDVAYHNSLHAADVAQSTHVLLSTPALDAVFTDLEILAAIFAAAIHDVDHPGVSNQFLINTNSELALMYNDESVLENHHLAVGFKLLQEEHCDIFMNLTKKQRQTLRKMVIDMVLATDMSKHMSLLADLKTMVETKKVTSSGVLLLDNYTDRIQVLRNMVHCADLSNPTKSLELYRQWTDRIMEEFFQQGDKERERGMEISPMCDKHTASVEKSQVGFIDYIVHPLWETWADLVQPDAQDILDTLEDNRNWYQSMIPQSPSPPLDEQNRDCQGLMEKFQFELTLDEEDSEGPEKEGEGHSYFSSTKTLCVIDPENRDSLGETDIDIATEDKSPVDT

[22] = molecular target: Casein kinase I (Homo sapiens) (UniProt Q9HCP0+P78368+P48730+P49674+P48729); experiment: Inhibition of CK1 at 10 uM; format: protein assay
[23] = molecular target: Voltage-dependent L-type calcium channel subunit alpha-1D (Homo sapiens) (UniProt Q01668); experiment: Percentage binding to dihydropyridine sensitive Ca2+ channel D at 10 uM; procedure, shortened: as §1
[24] = molecular target: D(4) dopamine receptor (Homo sapiens) (UniProt P21917); experiment: Percentage binding to dopamine D4 at 10 uM
[25] = molecular target: Dual specificity tyrosine-phosphorylation-regulated kinase 1A (Homo sapiens) (UniProt Q13627); experiment: Inhibition of DYRK1A at 10 uM
[26] = molecular target: Histamine H3 receptor (Homo sapiens) (UniProt Q9Y5N1); experiment: Percentage binding to histamine H3 at 10 uM
Histamine H3 receptor (Homo sapiens), sequence (Q9Y5N1 whole entry): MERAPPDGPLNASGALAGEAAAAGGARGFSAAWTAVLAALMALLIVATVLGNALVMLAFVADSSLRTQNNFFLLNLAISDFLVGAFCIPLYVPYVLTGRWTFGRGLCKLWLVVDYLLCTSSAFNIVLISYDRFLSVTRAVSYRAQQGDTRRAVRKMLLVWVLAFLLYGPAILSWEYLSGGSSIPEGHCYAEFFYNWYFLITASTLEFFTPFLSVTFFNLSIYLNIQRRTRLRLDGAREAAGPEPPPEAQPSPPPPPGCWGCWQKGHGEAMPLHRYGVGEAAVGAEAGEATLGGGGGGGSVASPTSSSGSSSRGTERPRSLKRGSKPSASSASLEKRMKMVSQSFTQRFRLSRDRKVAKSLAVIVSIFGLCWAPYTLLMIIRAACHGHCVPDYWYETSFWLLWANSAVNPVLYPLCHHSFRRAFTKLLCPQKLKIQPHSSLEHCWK

## CN1C(=O)C(C(=O)Nc2nncs2)c2cc3occc3cc21 (stereo unspecified)
[1]
  inhibition: 8%
[2]
  inhibition: 23%
[3]
  Activity: 8%
[4]
  inhibition: 7%
[5]
  Activity: 12%
[6]
  Activity: 5%
[7]
  IC50: > 16 µM
[8]
  Activity: 11%
[9]
  Activity: 7%
[10]
  Activity: 12%
[11]
  inhibition: 20%
[12]
  Activity: 0%
[13]
  Activity: 3%
[14]
  inhibition: 0%
[15]
  Activity: 9%
[16]
  Papp: 5 ×10⁻⁶ cm/s
[17]
  inhibition: 7%
[18]
  Tmax: 48 min
[19]
  inhibition: 13%
[20]
  Activity: 5%
[21]
  IC50: > 16 µM
[22]
  inhibition: 10%
[23]
  Activity: 0%
[24]
  Activity: 0%
[25]
  inhibition: 53%
[26]
  Activity: 0%
